Screens from PubChem.
An excerpt weighted towards active compounds, which were near 1.2% of everything screened.
AP ELISA ortho = alternative pathway complement inhibition, orthogonal assay; inhibition, % at 5 µM; 62,000 tested, 0.08% active; Human serum alternative complement pathway, LPS-coated ELISA, C3 deposition; tested in compound mixtures;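 active = inhibition above 30% in each of the two pooled mixtures holding the compound, so the lower value exceeds 30%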;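 also: 0% = serum in Mg-EGTA without compound and 100% = EDTA serum blank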
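Test system: human serum complement alternative pathway, C3 deposition onto LPS / Medium: Mg2+-EGTA GVB++ buffer containing human serum at 1:15 dilution / Probe or stimulus: Plate-bound LPS / Times: 1 h at 37 °C / Signal: ELISA with HRP anti-human C3 antibody, TMB substrate, absorbance 450 nm / Measure: percent inhibition / Repeats: two pool placements per compound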
SKBR3 24h inh = SK-BR-3 proliferation inhibitors | SK-BR-3 viability, CellTiter-Glo ATP luminescence, 24 h; stronger effect = lower value | viability, % at 10 µM | 41,000 tested, 0.47% active | AID 847;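 active = viability at or below the median of all test compounds minus 3 SD, in both replicates if run twice, cut at about 45% in these data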;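 also: 100% = median untreated cell wells and 0% = median positive control drug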
Her2 expr inh = lowers expression of human Her2 kinase. P04626. SKBR-3 HER2 protein level, AlphaScreen, 18-24 h; stronger effect = lower value. HER2 level % of control, % at 10 µM. 65,000 tested, 0.69% active;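 active = HER2 level under 5% of the carrier-only control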;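 also: 100% = DMSO carrier and 0% = 500 nM PU-H71 HSP90 inhibitor; lower value means stronger loss of Her2 protein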
MMP13 inh = inhibitors of human MMP13. P45452. MMP-13 fTHP FRET cleavage, Mca fluorescence. inhibition, % at 4 µM. 65,000 tested, 0.07% active. AID 570;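 active = inhibition above the mean of compound-free control plate wells plus 3 SD, cut at about 14% in these data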;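 also: 0% = DMSO wells and 100% = wells with reference MMP-13 inhibitor after basal subtraction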
TNAP act DEA = activators of human TNAP at intermediate phosphate acceptor; purified TNAP, CDP-star luminescence, 100 mM DEA, 30 min; stronger effect = higher value; scale: 0 levamisole-inhibited, 1 vehicle-only enzyme; 64,000 tested, under 10 active; P05186; activation factor at 20 µM;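 active = activation factor of at least 2 at 20 µM, relative to controls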
E coli RNAP = inhibitors of Escherichia coli RNA polymerase; E. coli RNA polymerase, fluorescence transcription assay; inhibition, %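 (tested at 10 µM)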; 62,000 tested, 0.2% active; AID 559; in the data active = inhibition above about 20%;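 also: 0% = enzyme without compound and 100% = no enzyme blank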
Target sequence (P0A8V2 whole entry, looked up): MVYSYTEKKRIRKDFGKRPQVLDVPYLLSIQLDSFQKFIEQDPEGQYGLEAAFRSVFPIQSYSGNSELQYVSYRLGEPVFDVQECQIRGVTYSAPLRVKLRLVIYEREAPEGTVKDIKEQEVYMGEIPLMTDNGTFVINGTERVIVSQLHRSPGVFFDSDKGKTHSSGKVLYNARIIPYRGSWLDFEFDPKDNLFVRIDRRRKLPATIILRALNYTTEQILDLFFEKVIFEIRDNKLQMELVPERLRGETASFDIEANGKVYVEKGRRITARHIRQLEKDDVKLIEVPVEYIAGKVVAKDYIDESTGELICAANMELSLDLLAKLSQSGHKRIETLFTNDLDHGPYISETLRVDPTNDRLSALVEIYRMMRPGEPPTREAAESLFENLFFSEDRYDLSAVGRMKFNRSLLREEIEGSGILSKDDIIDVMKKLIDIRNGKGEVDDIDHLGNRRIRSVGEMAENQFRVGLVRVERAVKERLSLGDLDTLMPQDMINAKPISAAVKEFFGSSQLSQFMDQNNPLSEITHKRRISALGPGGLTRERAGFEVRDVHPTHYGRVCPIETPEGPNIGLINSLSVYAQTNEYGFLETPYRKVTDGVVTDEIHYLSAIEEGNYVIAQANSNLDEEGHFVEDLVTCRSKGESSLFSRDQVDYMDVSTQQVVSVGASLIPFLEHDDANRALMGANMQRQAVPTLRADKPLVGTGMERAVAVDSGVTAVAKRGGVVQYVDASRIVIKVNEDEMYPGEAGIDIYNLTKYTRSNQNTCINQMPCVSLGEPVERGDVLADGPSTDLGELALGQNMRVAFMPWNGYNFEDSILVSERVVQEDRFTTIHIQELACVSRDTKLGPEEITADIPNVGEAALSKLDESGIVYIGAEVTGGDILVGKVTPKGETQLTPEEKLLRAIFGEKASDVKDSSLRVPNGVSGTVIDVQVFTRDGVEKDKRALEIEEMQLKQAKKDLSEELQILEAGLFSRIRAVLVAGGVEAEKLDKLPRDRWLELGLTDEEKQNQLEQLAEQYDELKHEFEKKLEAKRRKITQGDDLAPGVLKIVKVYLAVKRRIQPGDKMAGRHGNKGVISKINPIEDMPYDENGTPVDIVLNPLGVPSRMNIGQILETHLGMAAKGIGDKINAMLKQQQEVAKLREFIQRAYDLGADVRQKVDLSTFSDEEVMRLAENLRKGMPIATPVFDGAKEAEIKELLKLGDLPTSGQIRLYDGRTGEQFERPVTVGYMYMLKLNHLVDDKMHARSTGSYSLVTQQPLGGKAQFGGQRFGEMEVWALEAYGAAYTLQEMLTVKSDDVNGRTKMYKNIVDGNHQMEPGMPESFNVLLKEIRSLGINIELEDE
Numbers without * were called inactive.

`CCn1c(CN2CCCCCC2=O)nnc1SCc1cnc(-c2ccccc2)s1` gave AP ELISA ortho 4, Her2 expr inh 74, MMP13 inh 2, TNAP act DEA 0.9 and E coli RNAP 5.
`C/C(=N/n1cnnc1)c1cccnc1` gave SKBR3 24h inh 89, Her2 expr inh 112, MMP13 inh -5, TNAP act DEA 0.9 and E coli RNAP 27*.
Cc1occc1-c1nnc(SCC(=O)c2c(N)n(Cc3ccccc3)c(=O)n(C)c2=O)n1C was read as AP ELISA ortho 13, Her2 expr inh 87, MMP13 inh 1, TNAP act DEA 0.9 and E coli RNAP 1.
`O=C1CCCN1c1cc(Cl)ccc1Cl` gave AP ELISA ortho -6, SKBR3 24h inh 87, MMP13 inh 3, TNAP act DEA 0.9 and E coli RNAP 7.
For O=C(CSc1nc2ccccc2c(=O)[nH]1)N1CCOCC1 the results were AP ELISA ortho 0, SKBR3 24h inh 24*, Her2 expr inh 118, MMP13 inh 4, TNAP act DEA 1 and E coli RNAP 8.
For Cc1nn(C)c(C)c1Sc1ccc(Br)cc1 the results were AP ELISA ortho 6, SKBR3 24h inh 56, Her2 expr inh -9.0*, MMP13 inh -1, TNAP act DEA 0.9 and E coli RNAP -1.
Screening CCOC(=O)c1cccc(NC(=O)CSc2nnc(COc3ccccc3C)o2)c1 returned AP ELISA ortho 3, SKBR3 24h inh 98, Her2 expr inh 87, MMP13 inh 0, TNAP act DEA 0.9 and E coli RNAP 7.
Screening O=C(NCc1ccccc1F)C1CCN(C(=O)NCc2ccccc2)CC1 returned AP ELISA ortho 33*, SKBR3 24h inh 83, Her2 expr inh 103, MMP13 inh 0, TNAP act DEA 0.9 and E coli RNAP -3.
CC1=C(SCCC#N)S/C(=C2\SC(C)=C(SCCC#N)S2)S1 was read as SKBR3 24h inh 102, Her2 expr inh 74, MMP13 inh 6 and TNAP act DEA 0.9.
Screening O=C(Cc1ccc(Cl)cc1)Nc1ccc2oc(-c3ccncc3)nc2c1 returned AP ELISA ortho -17, SKBR3 24h inh 34*, Her2 expr inh 21, MMP13 inh -78, TNAP act DEA 0.9 and E coli RNAP -5.
CCn1c(SCC(=O)N2CCOCC2)nc2oc3c(Cl)cc(Cl)cc3c(=O)c2c1=O was read as AP ELISA ortho 8, SKBR3 24h inh 98, Her2 expr inh -1.7*, MMP13 inh -2, TNAP act DEA 0.9 and E coli RNAP 0.
`COc1ccc(CNC(=O)CSc2nnnn2-c2ccc(O)cc2)cc1` gave AP ELISA ortho 10, SKBR3 24h inh 86, Her2 expr inh 69, MMP13 inh 7, TNAP act DEA 0.9 and E coli RNAP 3.
`c1cncc(CSc2nnc(-c3cccnc3)n2Cc2ccco2)c1` gave AP ELISA ortho 6, SKBR3 24h inh 92, Her2 expr inh 95, MMP13 inh -4 and TNAP act DEA 1.
CCN(CC)C(=O)c1csc(Nc2ccc(C)cc2)n1 was read as AP ELISA ortho 7, SKBR3 24h inh 38*, Her2 expr inh -20*, MMP13 inh -8, TNAP act DEA 1.1 and E coli RNAP -1.
For COc1cccc(N2CCN(c3ncnc4c3[nH]c3ccc(F)cc34)CC2C)c1 (centres undefined) the results were AP ELISA ortho -5, SKBR3 24h inh 5.7*, Her2 expr inh -26*, MMP13 inh -2, TNAP act DEA 0.9 and E coli RNAP 1.
For COc1ccc(-c2cc(NCc3ccccn3)n3ncnc3n2)cc1 the results were AP ELISA ortho 11, SKBR3 24h inh 87, Her2 expr inh 95, MMP13 inh -13, TNAP act DEA 2* and E coli RNAP 9.
For CC1(C2(O)CC(c3ccccc3)ON2)CCCCC1 (centres undefined) the results were AP ELISA ortho 3, SKBR3 24h inh 92, Her2 expr inh 137, MMP13 inh 2, TNAP act DEA 0.9 and E coli RNAP 5.
For Cn1c(CSc2ncccn2)nnc1SCC(=O)N1CCCc2ccccc21 the results were AP ELISA ortho -17, SKBR3 24h inh 24*, Her2 expr inh 128, MMP13 inh 0, TNAP act DEA 1 and E coli RNAP -5.
Screening CCc1nnc(NC(=O)CSc2nnc(CNc3ccc(Cl)cc3)o2)s1 returned AP ELISA ortho -9, SKBR3 24h inh 87, Her2 expr inh 52, MMP13 inh -3, TNAP act DEA 0.9 and E coli RNAP 10.
`O=C(CCn1[nH]c(=O)c2ccccc2c1=O)OC1CCCCC1` gave AP ELISA ortho 0, SKBR3 24h inh 82, Her2 expr inh -24*, MMP13 inh -7, TNAP act DEA 0.9 and E coli RNAP 9.
`Cc1ccc(-c2csc3ncnc(Sc4nnc(CN5CCCCCC5=O)o4)c23)cc1` gave AP ELISA ortho 4, Her2 expr inh -25*, MMP13 inh 3, TNAP act DEA 0.9 and E coli RNAP 7.
Screening O=C(Cn1ccc2ccccc2c1=O)N1CCN(Cc2ccc3c(c2)OCO3)CC1 returned AP ELISA ortho 10, SKBR3 24h inh 84, Her2 expr inh 89, MMP13 inh -1, TNAP act DEA 0.9 and E coli RNAP 1.
`O=C(Nc1ccccc1C(=O)NCCCn1ccnc1)c1ccccc1` gave AP ELISA ortho -8, SKBR3 24h inh 81, Her2 expr inh 82, MMP13 inh 6, TNAP act DEA 0.8 and E coli RNAP 21*.
For COc1ccc(C(=O)N2CCN(c3nnnn3-c3ccccc3)CC2)cc1OC the results were AP ELISA ortho 5, SKBR3 24h inh 94, Her2 expr inh 106, MMP13 inh 0, TNAP act DEA 0.9 and E coli RNAP 12.
`CCOc1ccc(N2C(=O)CC(Sc3nc(C)cc(C)c3C#N)C2=O)cc1` (centres undefined) gave AP ELISA ortho 12, SKBR3 24h inh 86, Her2 expr inh -9.9*, MMP13 inh -5, TNAP act DEA 0.9 and E coli RNAP 2.
`CC(C)(C)OC(=O)N1CCC[C@H]1c1nnc(SCc2ccccc2F)o1` gave AP ELISA ortho 10, SKBR3 24h inh 73, Her2 expr inh 109, MMP13 inh 5, TNAP act DEA 0.9 and E coli RNAP 8.
Screening Clc1cccc(CSc2nnc(-c3cccnc3)n2Cc2ccco2)c1 returned AP ELISA ortho 37*, SKBR3 24h inh 79, Her2 expr inh 76, MMP13 inh -2, TNAP act DEA 0.9 and E coli RNAP 9.
